Assay results as given in ChEMBL document CHEMBL3112482, “Nonclassical antifolates, part 5. Benzodiazepine analogs as a new class of DHFR inhibitors: synthesis, antitumor testing and molecular modeling study” (Eur J Med Chem, 2014).

Tests used:
Format in all cases: functional
LOX IMVI = experiment: Growth inhibition of human LOXIMVI cells at 10 uM after 48 hrs; conditions: read-out: GI
In short: (§1)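 Single-dose primary screen in the NCI 60 human tumour cell line panel, run at the NCI facility. The panel covers nine subpanels: leukaemia, non-small cell lung, colon, CNS, melanoma, ovarian, renal, prostate and breast. Read-out was percent growth of treated cells, shown as a mean graph and reported as percent growth inhibition.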

U-251 = experiment: Growth inhibition of human U251 cells at 10 uM after 48 hrs; conditions: U-251, 48 h, read-out: GI
In short: (§2)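 NCI 60-cell-line disease-oriented human tumor panel, single-dose primary screen at 10 µM. Data given as mean-graph percent growth of treated cells, reported as percent growth inhibition (GI %).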

SNB-75 = experiment: Growth inhibition of human SNB75 cells at 10 uM after 48 hrs; conditions: SNB-75, 48 h, read-out: GI; in short: as §2
SNB-19 = experiment: Growth inhibition of human SNB19 cells at 10 uM after 48 hrs; conditions: SNB-19, 48 h, read-out: GI; in short: as §2
[1] = Growth inhibition of human SF539 cells at 10 uM after 48 hrs; conditions: SF-539, 48 h, read-out: GI; in short: as §2
SF-268 = experiment: Growth inhibition of human SF268 cells at 10 uM after 48 hrs; conditions: SF-268, 48 h, read-out: GI; in short: as §2
SF-295 = experiment: Growth inhibition of human SF295 cells at 10 uM after 48 hrs; conditions: SF-295, 48 h, read-out: GI; in short: as §2
SW-620 = experiment: Growth inhibition of human SW620 cells at 10 uM after 48 hrs; conditions: SW-620, 48 h, read-out: GI; in short: as §2
COLO 205 = experiment: Growth inhibition of human COLO205 cells at 10 uM after 48 hrs; conditions: COLO 205, 48 h, read-out: GI; in short: as §1
NCI-H522 = experiment: Growth inhibition of human NCI-H522 cells at 10 uM after 48 hrs; conditions: NCI-H522, 48 h, read-out: GI; in short: as §1
NCI-H322M = experiment: Growth inhibition of human NCI-H322M cells at 10 uM after 48 hrs; conditions: read-out: GI; in short: as §1
NCI-H23 = experiment: Growth inhibition of human NCI-H23 cells at 10 uM after 48 hrs; conditions: NCI-H23, 48 h, read-out: GI; in short: as §1
NCI-H226 = experiment: Growth inhibition of human NCI-H226 cells at 10 uM after 48 hrs; conditions: NCI-H226, 48 h, read-out: GI; in short: as §1
HOP-62 = experiment: Growth inhibition of human HOP62 cells at 10 uM after 48 hrs; conditions: HOP-62, 48 h, read-out: GI; in short: as §1
[2] = Growth inhibition of human EKVX cells at 10 uM after 48 hrs; conditions: read-out: GI; in short: as §1
A549 = experiment: Growth inhibition of human A549 cells at 10 uM after 48 hrs; conditions: A549, 48 h, read-out: GI; in short: as §1
SR = experiment: Growth inhibition of human SR cells at 10 uM after 48 hrs; conditions: read-out: GI; in short: as §2
K562 = experiment: Growth inhibition of human K562 cells at 10 uM after 48 hrs; conditions: K562, 48 h, read-out: GI; in short: as §1
MOLT-4 = experiment: Growth inhibition of human MOLT4 cells at 10 uM after 48 hrs; conditions: MOLT-4, 48 h, read-out: GI; in short: as §1
CCRF-CEM = experiment: Growth inhibition of human CCRF-CEM cells at 10 uM after 48 hrs; conditions: read-out: GI; in short: as §1
T47D = experiment: Growth inhibition of human T47D cells at 10 uM after 48 hrs; conditions: read-out: GI; in short: as §2
[3] = Growth inhibition of human Hs 578T cells at 10 uM after 48 hrs; conditions: read-out: GI; in short: as §1
MCF7 = experiment: Growth inhibition of human MCF7 cells at 10 uM after 48 hrs; conditions: MCF7, 48 h, read-out: GI; in short: as §1
MDA-MB-231 = experiment: Growth inhibition of human MDA-MB-231 cells at 10 uM after 48 hrs; conditions: MDA-MB-231, 48 h, read-out: GI; in short: as §1
PC-3 = experiment: Growth inhibition of human PC3 cells at 10 uM after 48 hrs; conditions: PC-3, 48 h, read-out: GI; in short: as §1
TK-10 = experiment: Growth inhibition of human TK10 cells at 10 uM after 48 hrs; conditions: TK-10, 48 h, read-out: GI; in short: as §2
[4] = Growth inhibition of human UO31 cells at 10 uM after 48 hrs; conditions: UO-31, 48 h, read-out: GI; in short: as §2
CAKI-1 = experiment: Growth inhibition of human CAKI-1 cells at 10 uM after 48 hrs; conditions: CAKI-1, 48 h, read-out: GI; in short: as §1
[5] = Growth inhibition of human RXF393 cells at 10 uM after 48 hrs; conditions: RXF 393, 48 h, read-out: GI; in short: as §1
SK-OV-3 = experiment: Growth inhibition of human SKOV3 cells at 10 uM after 48 hrs; conditions: SK-OV-3, 48 h, read-out: GI; in short: as §2
[6] = Growth inhibition of human NCI-ADR-RES cells at 10 uM after 48 hrs; conditions: read-out: GI; in short: as §1
[7] = Growth inhibition of human OVCAR5 cells at 10 uM after 48 hrs; conditions: OVCAR-5, 48 h, read-out: GI; in short: as §1
[8] = Growth inhibition of human OVCAR4 cells at 10 uM after 48 hrs; conditions: OVCAR-4, 48 h, read-out: GI; in short: as §1
IGROV-1 = experiment: Growth inhibition of human IGROV1 cells at 10 uM after 48 hrs; conditions: IGROV-1, 48 h, read-out: GI; in short: as §1
UACC-62 = experiment: Growth inhibition of human UACC62 cells at 10 uM after 48 hrs; conditions: UACC-62, 48 h, read-out: GI; in short: as §2
SK-MEL-28 = experiment: Growth inhibition of human SK-MEL-28 cells at 10 uM after 48 hrs; conditions: SK-MEL-28, 48 h, read-out: GI; in short: as §2
SK-MEL-2 = experiment: Growth inhibition of human SK-MEL-2 cells at 10 uM after 48 hrs; conditions: SK-MEL-2, 48 h, read-out: GI; in short: as §2

Measured: inhibition of growth at 10 µM

COc1ccc(/C=C2\CCCc3c2nc(C)nc3-c2ccc(OC)cc2)cc1
< 30%: all assays above
